Measured values published in ChEMBL document CHEMBL1122179, “1-(alkylamino)isochromans: hypotensives with peripheral and central activities” (J Med Chem, 1982).

Experiments:
Rattus norvegicus [1] = assay: Pressor effects of intravenous phenylephrine (2.5 ug/kg) was measured in anesthetized rats at 60 min.; format: functional
How it was run: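 Female Sprague–Dawley rats (200–300 g) anesthetized iv with α-chloralose 40 mg/kg, urethane 40 mg/kg and pentobarbital 15 mg/kg. Carotid artery catheterized for blood pressure, jugular vein for drugs. Pressor response to iv phenylephrine 2.5 µg/kg measured before and 15, 30, 45, 60 min after 1.0 mg/kg iv test drug dissolved in 0.1 M citric acid (1 mg/mL). Mean ± SEM.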

Rattus norvegicus [2] = assay: Heart rate of compound was measured in anesthetized rats at 0 min.; format: functional
How it was run: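 Female Sprague-Dawley rats (200–300 g), anesthetized iv with α-chloralose (40 mg/kg), urethane (40 mg/kg) and pentobarbital (15 mg/kg). Carotid artery catheter for blood pressure and heart rate, jugular vein for drugs. Test agent given at 1.0 mg/kg iv in 0.1 M citric acid (1 mg/mL). Pressor responses to iv norepinephrine 0.1 μg/kg, phenylephrine 2.5 μg/kg and angiotensin I 0.1 μg/kg were taken before and 15, 30, 45 and 60 min after dosing. Mean ± SEM.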

[3] = molecular target: T1, Adrenergic receptor alpha-2 (Rattus norvegicus, UniProt P22086+P19328+P22909); assay: Compound was tested for the inhibition of [3H]clonidine binding Alpha-2 adrenergic receptor of crude rat brain membrane
T1 sequence (P22086 whole entry): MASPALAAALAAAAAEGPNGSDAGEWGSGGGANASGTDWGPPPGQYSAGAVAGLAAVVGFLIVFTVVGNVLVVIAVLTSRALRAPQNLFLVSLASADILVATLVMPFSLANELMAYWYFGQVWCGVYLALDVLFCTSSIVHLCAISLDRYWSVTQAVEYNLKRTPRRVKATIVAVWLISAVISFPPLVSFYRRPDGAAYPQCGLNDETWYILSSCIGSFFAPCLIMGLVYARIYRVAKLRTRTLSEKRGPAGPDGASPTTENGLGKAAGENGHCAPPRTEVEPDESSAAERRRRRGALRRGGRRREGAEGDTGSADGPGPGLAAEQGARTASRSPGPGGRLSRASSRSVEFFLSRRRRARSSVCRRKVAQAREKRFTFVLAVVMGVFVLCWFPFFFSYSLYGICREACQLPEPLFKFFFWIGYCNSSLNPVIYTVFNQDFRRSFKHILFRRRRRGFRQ
T1 sequence (P19328 whole entry): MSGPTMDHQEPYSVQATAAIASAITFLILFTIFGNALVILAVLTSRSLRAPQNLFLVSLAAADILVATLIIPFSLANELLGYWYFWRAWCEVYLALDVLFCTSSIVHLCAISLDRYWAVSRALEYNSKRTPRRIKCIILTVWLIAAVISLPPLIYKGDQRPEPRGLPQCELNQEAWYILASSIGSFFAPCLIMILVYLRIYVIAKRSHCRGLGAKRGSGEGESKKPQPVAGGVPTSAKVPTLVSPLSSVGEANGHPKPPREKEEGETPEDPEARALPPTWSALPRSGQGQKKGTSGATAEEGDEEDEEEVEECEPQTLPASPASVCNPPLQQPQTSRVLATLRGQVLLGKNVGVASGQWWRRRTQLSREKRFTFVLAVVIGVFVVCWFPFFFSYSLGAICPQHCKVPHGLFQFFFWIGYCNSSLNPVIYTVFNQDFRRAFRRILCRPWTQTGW
T1 sequence (P22909 whole entry): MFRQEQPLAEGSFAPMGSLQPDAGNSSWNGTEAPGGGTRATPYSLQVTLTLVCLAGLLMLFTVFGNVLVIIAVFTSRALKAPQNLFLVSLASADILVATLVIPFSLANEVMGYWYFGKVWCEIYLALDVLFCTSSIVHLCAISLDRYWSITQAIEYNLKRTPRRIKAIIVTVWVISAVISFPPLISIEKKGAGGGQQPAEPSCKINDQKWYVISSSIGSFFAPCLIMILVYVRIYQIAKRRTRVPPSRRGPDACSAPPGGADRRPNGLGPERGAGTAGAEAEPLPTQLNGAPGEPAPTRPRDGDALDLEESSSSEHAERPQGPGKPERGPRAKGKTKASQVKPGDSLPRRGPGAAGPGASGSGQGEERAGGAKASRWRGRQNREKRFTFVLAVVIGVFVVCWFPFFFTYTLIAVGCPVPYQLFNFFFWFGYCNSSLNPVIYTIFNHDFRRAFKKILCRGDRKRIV

Ki [3]: 62 nM
Compound: COc1cc2c(cc1OC)C(CCN1CCN(c3ccc(F)cc3)CC1)OCC2 (stereo not drawn)
Pressor response (Rattus norvegicus [1]): 16 mmHg | HR (Rattus norvegicus [2]): 417 beats min-1
